Experimental data published in ChEMBL document CHEMBL4257561, “7-Deacetyl-10-alkylthiocolchicine derivatives - new compounds with potent anticancer and fungicidal activity” (Medchemcomm, 2018).
Values after ≈ are worked out from the molar mass of the structure shown.

Columns and labels:
[1] = tested on: Paecilomyces variotii; assay: microbe, parasite or virus in culture; assay type: functional; settings: BAM19 ATCC 18502, 168 h
[2] = tested on: Penicillium cyclopium; assay: Antifungal activity against Penicillium cyclopium Westling after 7 days by microtiter method; assay type: functional; settings: 168 h
[3] = tested on: Aureobasidium pullulans; assay: microbe, parasite or virus in culture; assay type: functional; settings: BAM10 ATCC 9348, 168 h
[4] = tested on: Trichoderma viride; assay: Antifungal activity against Trichoderma viride Pers after 7 days by microtiter method; assay type: functional; settings: 168 h
[5] = tested on: Chaetomium globosum; assay: microbe, parasite or virus in culture; assay type: functional; settings: BAM12 ATCC 6205, 168 h
[6] = tested on: Talaromyces funiculosus; assay: microbe, parasite or virus in culture; assay type: functional; settings: BAM22 ATCC 11797, 168 h
[7] = tested on: Aspergillus versicolor; assay: microbe, parasite or virus in culture; assay type: functional; settings: BAM8 ATCC 11730, 168 h
[8] = tested on: Aspergillus niger; assay: microbe, parasite or virus in culture; assay type: functional; settings: van Tiegen BAM4 ATCC 6275, 168 h
[9] = tested on: LoVo; assay: cells; assay type: functional, cell-based; settings: Homo sapiens, 72 h
[10] = tested on: Talaromyces funiculosus; assay: Fungicidal activity against Penicillium funiculosum BAM22 ATCC 11797 after 7 days by microtiter method; assay type: functional; settings: BAM22 ATCC 11797, 168 h
Procedure, shortened: (§1)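 Single-spore isolates kept on PDA slants. Spore suspensions ([…] CFU/mL) taken from two-week slants. Compound stock was 10 mg in 200 µL methanol; 10 µL of stock added to 100 µL PDA (39 g/L) per well, then 10 µL spores. Incubated aerobically 7 days, 28±1°C, RH >95%, dark. Growth scored on a three-point scale (+/±/−). Triplicates, with untreated and IPBC controls.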

[11] = tested on: Penicillium cyclopium; assay: Fungicidal activity against Penicillium cyclopium Westling after 7 days by microtiter method; assay type: functional; settings: 168 h
Procedure, shortened: as §1

[12] = tested on: Aspergillus versicolor; assay: Fungicidal activity against Aspergillus versicolor BAM8 ATCC 11730 after 7 days by microtiter method; assay type: functional; settings: BAM8 ATCC 11730, 168 h
Procedure, shortened: as §1

[13] = tested on: Trichoderma viride; assay: Fungicidal activity against Trichoderma viride Pers after 7 days by microtiter method; assay type: functional; settings: 168 h
Procedure, shortened: as §1

[14] = tested on: SK-OV-3; assay: cells; assay type: functional, cell-based; settings: Homo sapiens, SK-OV-3, 72 h
[15] = tested on: Paecilomyces variotii; assay: Fungicidal activity against Paecilomyces variotii BAM19 ATCC 18502 after 7 days by microtiter method; assay type: functional; settings: BAM19 ATCC 18502, 168 h
Procedure, shortened: as §1

[16] = tested on: Chaetomium globosum; assay: Fungicidal activity against Chaetomium globosum BAM12 ATCC 6205 after 7 days by microtiter method; assay type: functional; settings: BAM12 ATCC 6205, 168 h
Procedure, shortened: as §1

[17] = cells; assay type: cell-based; settings: Homo sapiens, 72 h
[18] = tested on: MCF7; assay: cells; assay type: functional, cell-based; settings: Homo sapiens, MCF7, 72 h
[19] = tested on: DLD-1; assay: cells; assay type: functional, cell-based; settings: Homo sapiens, DLD-1, 72 h
[20] = tested on: Aspergillus niger; assay: Fungicidal activity against Aspergillus niger van Tiegen BAM4 ATCC 6275 after 7 days by microtiter method; assay type: functional; settings: van Tiegen BAM4 ATCC 6275, 168 h
Procedure, shortened: as §1

[21] = tested on: SK-OV-3; assay: cells; assay type: functional, cell-based; settings: Homo sapiens, SK-OV-3, 72 h; remark: listed apart in the source
[22] = tested on: MDA-MB-231; assay: cells; assay type: functional, cell-based; settings: Homo sapiens, MDA-MB-231, 72 h
[23] = tested on: Aureobasidium pullulans; assay: Fungicidal activity against Aureobasidium pullulans BAM10 ATCC 9348 after 7 days by microtiter method; assay type: functional; settings: BAM10 ATCC 9348, 168 h
Procedure, shortened: as §1

SMILES	MFC [1]	MIC [2]	MIC [3]	MFC [4]	MIC [5]	MFC [6]	MFC [7]	MFC [8]	IC50 [9]	MFC [10]	MFC [11]	MFC [12]	MFC [13]	IC50 [14]	MFC [15]	MFC [16]	IC50 [17]	IC50 [19]	MFC [20]	IC50 [21]	further results
CCCSc1ccc2c(cc1=O)[C@@H](NC(C)=O)CCc1cc(OC)c(OC)c(OC)c1-2	> 4000 µg/mL	> 4000 µg/mL	> 4000 µg/mL	> 4000 µg/mL	> 4000 µg/mL	> 4000 µg/mL	> 4000 µg/mL	> 4000 µg/mL													
CCCCSc1ccc2c(cc1=O)[C@@H](N)CCc1cc(OC)c(OC)c(OC)c1-2	1000 µg/mL (≈ 2410 µM)	260 µg/mL (≈ 626 µM)	260 µg/mL (≈ 626 µM)	2000 µg/mL (≈ 4810 µM)	130 µg/mL (≈ 313 µM)	1000 µg/mL (≈ 2410 µM)	> 4000 µg/mL	> 4000 µg/mL	1870 nM	1000 µg/mL (≈ 2410 µM)	260 µg/mL (≈ 626 µM)	> 4000 µg/mL	2000 µg/mL (≈ 4810 µM)	62 nM	1000 µg/mL (≈ 2410 µM)	130 µg/mL (≈ 313 µM)	2170 nM	720 nM	> 4000 µg/mL	9 nM	IC50 [18]: 1460 nM; IC50 [22]: 4180 nM; MFC [23]: 260 µg/mL (≈ 626 µM)
CCSc1ccc2c(cc1=O)[C@@H](N)CCc1cc(OC)c(OC)c(OC)c1-2	> 4000 µg/mL	> 4000 µg/mL	> 4000 µg/mL	> 4000 µg/mL	> 4000 µg/mL	> 4000 µg/mL	> 4000 µg/mL	> 4000 µg/mL	390 nM					409 nM			150 nM	510 nM		305 nM	IC50 [18]: 1620 nM; IC50 [22]: 3550 nM
CCSc1ccc2c(cc1=O)[C@@H](NC(C)=O)CCc1cc(OC)c(OC)c(OC)c1-2	> 4000 µg/mL	> 4000 µg/mL	> 4000 µg/mL	> 4000 µg/mL	> 4000 µg/mL	> 4000 µg/mL	> 4000 µg/mL	> 4000 µg/mL													
CCCCSc1ccc2c(cc1=O)[C@@H](NC(C)=O)CCc1cc(OC)c(OC)c(OC)c1-2	> 4000 µg/mL	> 4000 µg/mL	> 4000 µg/mL	> 4000 µg/mL	> 4000 µg/mL	> 4000 µg/mL	> 4000 µg/mL	> 4000 µg/mL													
COc1cc2c(c(OC)c1OC)-c1ccc(SC(C)C)c(=O)cc1[C@@H](NC(C)=O)CC2	> 4000 µg/mL	> 4000 µg/mL	> 4000 µg/mL	> 4000 µg/mL	> 4000 µg/mL	> 4000 µg/mL	> 4000 µg/mL	> 4000 µg/mL													
CCCSc1ccc2c(cc1=O)[C@@H](N)CCc1cc(OC)c(OC)c(OC)c1-2	1000 µg/mL (≈ 2490 µM)	2000 µg/mL (≈ 4980 µM)	> 4000 µg/mL	2000 µg/mL (≈ 4980 µM)	> 4000 µg/mL	2000 µg/mL (≈ 4980 µM)	> 4000 µg/mL	> 4000 µg/mL	3830 nM	2000 µg/mL (≈ 4980 µM)	2000 µg/mL (≈ 4980 µM)	> 4000 µg/mL	2000 µg/mL (≈ 4980 µM)	46 nM	1000 µg/mL (≈ 2490 µM)	> 4000 µg/mL	670 nM	3420 nM	> 4000 µg/mL	22 nM	IC50 [18]: 2080 nM; IC50 [22]: 4240 nM; MFC [23]: > 4000 µg/mL
COc1cc2c(c(OC)c1OC)-c1ccc(SC(C)C)c(=O)cc1[C@@H](N)CC2	1000 µg/mL (≈ 2490 µM)	500 µg/mL (≈ 1250 µM)	260 µg/mL (≈ 648 µM)	2000 µg/mL (≈ 4980 µM)	130 µg/mL (≈ 324 µM)	1000 µg/mL (≈ 2490 µM)	> 4000 µg/mL	> 4000 µg/mL	130 nM	1000 µg/mL (≈ 2490 µM)	500 µg/mL (≈ 1250 µM)	> 4000 µg/mL	2000 µg/mL (≈ 4980 µM)	27 nM	1000 µg/mL (≈ 2490 µM)	130 µg/mL (≈ 324 µM)	1680 nM	6260 nM	> 4000 µg/mL	4 nM	IC50 [18]: 4900 nM; IC50 [22]: 5000 nM; MFC [23]: 260 µg/mL (≈ 648 µM)
O=C(/C=C/c1ccccc1)c1ccccc1 [CHALCONE]	1000 µg/mL (≈ 4800 µM)	260 µg/mL (≈ 1250 µM)	500 µg/mL (≈ 2400 µM)	500 µg/mL (≈ 2400 µM)	130 µg/mL (≈ 624 µM)	130 µg/mL (≈ 624 µM)	2000 µg/mL (≈ 9600 µM)	65 µg/mL (≈ 312 µM)		130 µg/mL (≈ 624 µM)	260 µg/mL (≈ 1250 µM)	2000 µg/mL (≈ 9600 µM)	500 µg/mL (≈ 2400 µM)		1000 µg/mL (≈ 4800 µM)	130 µg/mL (≈ 624 µM)			65 µg/mL (≈ 312 µM)		MFC [23]: 500 µg/mL (≈ 2400 µM)
COc1cc2c(c(OC)c1OC)-c1ccc(OC)c(=O)cc1[C@@H](NC(C)=O)CC2 [COLCHICINE]	> 4000 µg/mL	> 4000 µg/mL	0.001 µg/mL (≈ 0.0025 µM)	> 4000 µg/mL	> 4000 µg/mL	> 4000 µg/mL	> 4000 µg/mL	> 4000 µg/mL	119 nM	> 4000 µg/mL	> 4000 µg/mL	> 4000 µg/mL	> 4000 µg/mL	210 nM	> 4000 µg/mL	> 4000 µg/mL	586 nM	43 nM	> 4000 µg/mL	198 nM	IC50 [18]: 41 nM; IC50 [22]: 25 nM; MFC [23]: 0.001 µg/mL (≈ 0.0025 µM)
COc1cccc2c1C(=O)c1c(O)c3c(c(O)c1C2=O)C[C@@](O)(C(=O)CO)C[C@@H]3O[C@H]1C[C@H](N)[C@H](O)[C@H](C)O1 [DOXORUBICIN]									78.3 nM					128 nM			850 nM	145 nM		32.6 nM	
CCCCNC(=O)OCC#CI [IODOCARB]	2 µg/mL (≈ 7.12 µM)	2 µg/mL (≈ 7.12 µM)	1 µg/mL (≈ 3.56 µM)	100 µg/mL (≈ 356 µM)	5 µg/mL (≈ 17.8 µM)	2 µg/mL (≈ 7.12 µM)	2 µg/mL (≈ 7.12 µM)	2 µg/mL (≈ 7.12 µM)		2 µg/mL (≈ 7.12 µM)	2 µg/mL (≈ 7.12 µM)	2 µg/mL (≈ 7.12 µM)	100 µg/mL (≈ 356 µM)		2 µg/mL (≈ 7.12 µM)	5 µg/mL (≈ 17.8 µM)			2 µg/mL (≈ 7.12 µM)		MFC [23]: 1 µg/mL (≈ 3.56 µM)
